Experiment [1] has as its target Toll-like receptor 2 (Homo sapiens) (UniProt O60603). Briefly: Activation of human TLR2 expressed in HEK293 cells assessed as IL-8 secretion after 48 hrs by ELISA. (In general: In an ELISA, binding on a coated surface is turned into a signal by an enzyme label.)
The subject of the next experiment is D1. Nature of the experiment: Immunostimulatory activity in C57BL/6 (H-2b) mouse D1 cells assessed as increase in IL-12p40 secretion at 30 pM to 30 nM after 24 hrs by ELISA/DC maturation assay. The format is functional, cell-based. Put shortly: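 Cells were D1, a growth factor-dependent immature spleen-derived dendritic cell line from C57BL/6 (H-2b) mice. Compounds were titrated at 4 concentrations in complete IMDM, with about 40.000 cells per well. After 24 hours at 37°C, supernatant IL-12p40 was measured by ELISA. Assays were run in triplicate, with standard deviation shown.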

The target of experiment [2] is Toll-like receptor 2 (Homo sapiens) (UniProt O60603). Briefly: Activation of human TLR2 expressed in HEK293 cells assessed as IL-8 secretion at 30 to 300 nM after 48 hrs by ELISA.
Chain of Toll-like receptor 2 (Homo sapiens) (O60603 whole entry): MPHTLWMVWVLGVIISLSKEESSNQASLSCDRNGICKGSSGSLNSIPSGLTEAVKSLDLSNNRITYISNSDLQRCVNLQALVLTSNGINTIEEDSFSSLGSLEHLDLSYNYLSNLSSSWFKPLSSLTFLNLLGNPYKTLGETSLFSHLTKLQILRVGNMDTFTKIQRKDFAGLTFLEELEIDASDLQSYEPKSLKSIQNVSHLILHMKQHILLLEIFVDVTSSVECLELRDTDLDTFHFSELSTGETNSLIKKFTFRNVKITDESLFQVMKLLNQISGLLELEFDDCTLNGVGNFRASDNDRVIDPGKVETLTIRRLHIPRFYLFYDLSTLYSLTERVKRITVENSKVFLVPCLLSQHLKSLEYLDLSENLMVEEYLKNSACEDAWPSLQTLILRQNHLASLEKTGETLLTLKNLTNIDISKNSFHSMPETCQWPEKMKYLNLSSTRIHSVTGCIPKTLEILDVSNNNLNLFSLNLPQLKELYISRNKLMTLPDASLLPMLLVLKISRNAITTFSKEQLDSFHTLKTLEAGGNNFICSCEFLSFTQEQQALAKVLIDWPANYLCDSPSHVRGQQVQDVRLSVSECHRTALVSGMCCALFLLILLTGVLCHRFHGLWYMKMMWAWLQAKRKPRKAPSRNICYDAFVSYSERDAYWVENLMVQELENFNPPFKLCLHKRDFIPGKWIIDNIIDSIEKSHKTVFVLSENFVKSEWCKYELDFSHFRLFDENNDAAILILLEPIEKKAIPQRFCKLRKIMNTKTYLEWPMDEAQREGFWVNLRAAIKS

The source made the active and inactive calls. No cut-off for these calls is given here.

We go through 22 compounds from ChEMBL document CHEMBL3352356, “N-tetradecylcarbamyl lipopeptides as novel agonists for Toll-like receptor 2” (J Med Chem, 2014).

As for `C#CC[C@H](NC(=O)[C@H](CSCC(COC(=O)CCCCCCCCCCCCCCC)OC(=O)CCCCCCCCCCCCCCC)NC(=O)NCCCCCCCCCCCCCC)C(=O)N[C@@H](CCCCN)C(=O)N[C@@H](CCCCN)C(=O)N[C@@H](CCCCN)C(=O)N[C@@H](CCCCN)C(N)=O` (mixture of isomers), the Activity entry in experiment [1] is “Dose-dependent effect”. For the same compound, in the experiment with D1, the outcome was Active.

For the compound `C=CC[C@@H](NC(=O)[C@H](CSCC(COC(=O)CCCCCCCCCCCCCCC)OC(=O)CCCCCCCCCCCCCCC)NC(=O)NCCCCCCCCCCCCCC)C(=O)N[C@@H](CCCCN)C(=O)N[C@@H](CCCCN)C(=O)N[C@@H](CCCCN)C(=O)N[C@@H](CCCCN)C(N)=O` (mixture of isomers), in experiment [2], the outcome was inactive. On to `C=CC[C@H](NC(=O)[C@H](CSCC(COC(=O)CCCCCCCCCCCCCCC)OC(=O)CCCCCCCCCCCCCCC)NC(=O)NCCCCCCCCCCCCCC)C(=O)N[C@@H](CCCCN)C(=O)N[C@@H](CCCCN)C(=O)N[C@@H](CCCCN)C(=O)N[C@@H](CCCCN)C(N)=O` (mixture of isomers), for which the Activity result in experiment [1] was “Dose-dependent effect”. Also, the result with D1 was Active. For the compound `CCCCCCCCCCCCCCCC(=O)OCC(CSC[C@H](NC(=O)NCCCCCCCCCCCCCC)C(=O)NCC(=O)N[C@@H](CCCCN)C(=O)N[C@@H](CCCCN)C(=O)N[C@@H](CCCCN)C(=O)N[C@@H](CCCCN)C(N)=O)OC(=O)CCCCCCCCCCCCCCC` (mixture of isomers), in experiment [1], the Activity result is “Dose-dependent effect”. Consider `CCCCCCCCCCCCCCCC(=O)OCC(CSC[C@H](NC(=O)NCCCCCCCCCCCCCC)C(=O)NCCC(=O)N[C@@H](CCCCN)C(=O)N[C@@H](CCCCN)C(=O)N[C@@H](CCCCN)C(=O)N[C@@H](CCCCN)C(N)=O)OC(=O)CCCCCCCCCCCCCCC` (mixture of isomers), for which, in experiment [1], the Activity entry is “Dose-dependent effect”. Moreover, in the experiment on D1, the result was inactive. As for `CCCCCCCCCCCCCCCC(=O)OCC(CSC[C@H](NC(=O)NCCCCCCCCCCCCCC)C(=O)NC[C@H](CCCCN)C(=O)N[C@@H](CCCCN)C(=O)N[C@@H](CCCCN)C(=O)N[C@@H](CCCCN)C(=O)N[C@@H](CCCCN)C(N)=O)OC(=O)CCCCCCCCCCCCCCC` (mixture of isomers), the outcome (in experiment [2]; in the experiment on D1) was inactive. Turning to `CCCCCCCCCCCCCCCC(=O)OCC(CSC[C@H](NC(=O)NCCCCCCCCCCCCCC)C(=O)N[C@@H](C)C(=O)N[C@@H](CCCCN)C(=O)N[C@@H](CCCCN)C(=O)N[C@@H](CCCCN)C(=O)N[C@@H](CCCCN)C(N)=O)OC(=O)CCCCCCCCCCCCCCC` (mixture of isomers), the Activity result in experiment [1] is “Dose-dependent effect”. For `CCCCCCCCCCCCCCCC(=O)OCC(CSC[C@H](NC(=O)NCCCCCCCCCCCCCC)C(=O)N[C@@H](CC#N)C(=O)N[C@@H](CCCCN)C(=O)N[C@@H](CCCCN)C(=O)N[C@@H](CCCCN)C(=O)N[C@@H](CCCCN)C(N)=O)OC(=O)CCCCCCCCCCCCCCC` (mixture of isomers), the Activity entry in experiment [1] was “Dose-dependent effect”. Moreover, the result in the experiment with D1 was Active. `CCCCCCCCCCCCCCCC(=O)OCC(CSC[C@H](NC(=O)NCCCCCCCCCCCCCC)C(=O)N[C@@H](CC(N)=O)C(=O)N[C@@H](CCCCN)C(=O)N[C@@H](CCCCN)C(=O)N[C@@H](CCCCN)C(=O)N[C@@H](CCCCN)C(N)=O)OC(=O)CCCCCCCCCCCCCCC` (mixture of isomers): in experiment [1], the Activity entry was “Dose-dependent effect”. In addition, the outcome in the experiment on D1 was Active. On to `CCCCCCCCCCCCCCCC(=O)OCC(CSC[C@H](NC(=O)NCCCCCCCCCCCCCC)C(=O)N[C@@H](CC)C(=O)N[C@@H](CCCCN)C(=O)N[C@@H](CCCCN)C(=O)N[C@@H](CCCCN)C(=O)N[C@@H](CCCCN)C(N)=O)OC(=O)CCCCCCCCCCCCCCC` (mixture of isomers), for which the Activity entry in experiment [1] was “Dose-dependent effect”. Also, in the experiment on D1, the result was Active. Taken in the same sequence, the figures for `CCCCCCCCCCCCCCCC(=O)OCC(CSC[C@H](NC(=O)NCCCCCCCCCCCCCC)C(=O)N[C@@H](CCC)C(=O)N[C@@H](CCCCN)C(=O)N[C@@H](CCCCN)C(=O)N[C@@H](CCCCN)C(=O)N[C@@H](CCCCN)C(N)=O)OC(=O)CCCCCCCCCCCCCCC` (mixture of isomers) were “Dose-dependent effect” and “Active”. In the same order, the values of `CCCCCCCCCCCCCCCC(=O)OCC(CSC[C@H](NC(=O)NCCCCCCCCCCCCCC)C(=O)N[C@@H](CCCC)C(=O)N[C@@H](CCCCN)C(=O)N[C@@H](CCCCN)C(=O)N[C@@H](CCCCN)C(=O)N[C@@H](CCCCN)C(N)=O)OC(=O)CCCCCCCCCCCCCCC` (mixture of isomers) are “Dose-dependent effect” and “Active”.

As for `CCCCCCCCCCCCCCCC(=O)OCC(CSC[C@H](NC(=O)NCCCCCCCCCCCCCC)C(=O)N[C@@H](CCN)C(=O)N[C@@H](CCCCN)C(=O)N[C@@H](CCCCN)C(=O)N[C@@H](CCCCN)C(=O)N[C@@H](CCCCN)C(N)=O)OC(=O)CCCCCCCCCCCCCCC` (mixture of isomers), the Activity entry in experiment [1] is “Dose-dependent effect”. Also, in the experiment with D1, the result was Active. Taken in the same sequence, the figures for `CCCCCCCCCCCCCCCC(=O)OCC(CSC[C@H](NC(=O)NCCCCCCCCCCCCCC)C(=O)N[C@@H](CN)C(=O)N[C@@H](CCCCN)C(=O)N[C@@H](CCCCN)C(=O)N[C@@H](CCCCN)C(=O)N[C@@H](CCCCN)C(N)=O)OC(=O)CCCCCCCCCCCCCCC` (mixture of isomers) were “Dose-dependent effect” and “inactive”. With `CCCCCCCCCCCCCCCC(=O)OCC(CSC[C@H](NC(=O)NCCCCCCCCCCCCCC)C(=O)N[C@@H](CO)C(=O)N[C@@H](CCCCN)C(=O)N[C@@H](CCCCN)C(=O)N[C@@H](CCCCN)C(=O)N[C@@H](CCCCN)C(N)=O)OC(=O)CCCCCCCCCCCCCCC` (mixture of isomers), the Activity result in experiment [1] is “Dose-dependent effect”. The result with D1 was Active. For the compound `CCCCCCCCCCCCCCCC(=O)OCC(CSC[C@H](NC(=O)NCCCCCCCCCCCCCC)C(=O)N[C@@H](CS)C(=O)N[C@@H](CCCCN)C(=O)N[C@@H](CCCCN)C(=O)N[C@@H](CCCCN)C(=O)N[C@@H](CCCCN)C(N)=O)OC(=O)CCCCCCCCCCCCCCC` (mixture of isomers), the result (in experiment [2]; with D1) was inactive. For `CCCCCCCCCCCCCCCC(=O)OCC(CSC[C@H](NC(=O)NCCCCCCCCCCCCCC)C(=O)N[C@@H](Cc1ccc2ccccc2c1)C(=O)N[C@@H](CCCCN)C(=O)N[C@@H](CCCCN)C(=O)N[C@@H](CCCCN)C(=O)N[C@@H](CCCCN)C(N)=O)OC(=O)CCCCCCCCCCCCCCC` (mixture of isomers), the result (in experiment [2]; with D1) was inactive. Turning to `CCCCCCCCCCCCCCCC(=O)OCC(CSC[C@H](NC(=O)NCCCCCCCCCCCCCC)C(=O)N[C@@H](Cc1ccccc1)C(=O)N[C@@H](CCCCN)C(=O)N[C@@H](CCCCN)C(=O)N[C@@H](CCCCN)C(=O)N[C@@H](CCCCN)C(N)=O)OC(=O)CCCCCCCCCCCCCCC` (mixture of isomers), in experiment [1], the Activity result was “Dose-dependent effect”. The outcome in the experiment on D1 was inactive. Take `CCCCCCCCCCCCCCCC(=O)OCC(CSC[C@H](NC(=O)NCCCCCCCCCCCCCC)C(=O)N[C@@H](Cc1cccs1)C(=O)N[C@@H](CCCCN)C(=O)N[C@@H](CCCCN)C(=O)N[C@@H](CCCCN)C(=O)N[C@@H](CCCCN)C(N)=O)OC(=O)CCCCCCCCCCCCCCC` (mixture of isomers): in experiment [1], the Activity entry was “Dose-dependent effect”. The outcome in the experiment with D1 was inactive. Taken in the same sequence, the figures for `CCCCCCCCCCCCCCCC(=O)OCC(CSC[C@H](NC(=O)NCCCCCCCCCCCCCC)C(=O)N[C@H](C(=O)N[C@@H](CCCCN)C(=O)N[C@@H](CCCCN)C(=O)N[C@@H](CCCCN)C(=O)N[C@@H](CCCCN)C(N)=O)C(C)(C)S)OC(=O)CCCCCCCCCCCCCCC` (mixture of isomers) were “Dose-dependent effect” and “inactive”. As to `CCCCCCCCCCCCCCCC(=O)OCC(CSC[C@H](NC(=O)NCCCCCCCCCCCCCC)C(=O)N[C@H](C(=O)N[C@@H](CCCCN)C(=O)N[C@@H](CCCCN)C(=O)N[C@@H](CCCCN)C(=O)N[C@@H](CCCCN)C(N)=O)c1cccs1)OC(=O)CCCCCCCCCCCCCCC` (mixture of isomers), the Activity entry in experiment [1] was “Dose-dependent effect”. On to `CCCCCCCCCCCCCCCC(=O)OCC(CSC[C@H](NC(=O)NCCCCCCCCCCCCCC)C(=O)N[C@H](CS)C(=O)N[C@@H](CCCCN)C(=O)N[C@@H](CCCCN)C(=O)N[C@@H](CCCCN)C(=O)N[C@@H](CCCCN)C(N)=O)OC(=O)CCCCCCCCCCCCCCC` (mixture of isomers), for which the result (in experiment [2]; in the experiment on D1) was inactive.
